Experiment: Absorption and fluorescence measurements
Assay type: physicochemical
Conditions: for Absorption maximum λmaxAb / Fluorescence quantum yield ΦF: CM : ACN (4 : 1, v/v); for Absorption maximum λmaxAb: RPMI 1640 cell medium pH 7.5, 25 °C, c = 0.6 μM; for Fluorescence quantum yield ΦF: cell medium pH 7.5, 25 °C, average of three measurements; for Extinction coefficient ε: PB : ACN (4 : 1, v/v), 10 mM phosphate buffer pH 7.5, 25 °C
In short: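 UV-Vis absorption and corrected fluorescence spectra at 25 °C in 1 cm quartz cells, ~0.5–0.6 μM dye in 10 mM phosphate buffer pH 7.5 or RPMI 1640 medium pH 7.5 (serum containing acetylcholinesterase). Excitation 532 and 710 nm. ΦF relative to ICG in methanol (0.044) and Cy3 in PBS (0.04), absorbance 0.04–0.06 at excitation. Three independent measurements averaged, reproducibility within 5%.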

SMILES | Absorption maximum λmaxAb [nm] | Fluorescence quantum yield ΦF [%] | Extinction coefficient ε
CN1C(=CC=C2CCCC(=CC=C3N(CCCCCC(=O)O)c4ccccc4C3(C)C)C2=O)C(C)(C)c2ccccc21 [RD, 6-(3,3-Dimethyl-2-(2-(2-oxo-3-(2-(1,3,3-trimethylindolin-2-ylidene)ethylidene)cyclohexylidene)ethylidene)indolin-1-yl)hexanoic acid] | 526 | 2.6 ± 0.1 | 57 000 M^−1 × cm^−1
C[N+]1=C(C=CC2=C(OC(=O)CCCc3ccc(N(CCCl)CCCl)cc3)C(=CC=C3N(CCCCCC(=O)O)c4ccccc4C3(C)C)CCC2)C(C)(C)c2ccccc21 [IRD-CLB, 2-(2-(2-((4-(4-(bis(2-chloroethyl)amino)phenyl)butanoyl)oxy)-3-(2-(1-(5-carboxypentyl)-3,3-dimethylindolin-2-ylidene)ethylidene)cyclohex-1-en-1-yl)vinyl)-1,3,3-trimethyl-3H-indol-1-ium] | 785 | 6.3 ± 0.5 | 160 000 M^−1 × cm^−1

Reference: article PMC9073098 (RSC Advances, 2019)
